Experiment [1] deals with T1, Amine oxidase [flavin-containing] A (Homo sapiens, UniProt P21397).
T1 sequence (P21397 whole entry): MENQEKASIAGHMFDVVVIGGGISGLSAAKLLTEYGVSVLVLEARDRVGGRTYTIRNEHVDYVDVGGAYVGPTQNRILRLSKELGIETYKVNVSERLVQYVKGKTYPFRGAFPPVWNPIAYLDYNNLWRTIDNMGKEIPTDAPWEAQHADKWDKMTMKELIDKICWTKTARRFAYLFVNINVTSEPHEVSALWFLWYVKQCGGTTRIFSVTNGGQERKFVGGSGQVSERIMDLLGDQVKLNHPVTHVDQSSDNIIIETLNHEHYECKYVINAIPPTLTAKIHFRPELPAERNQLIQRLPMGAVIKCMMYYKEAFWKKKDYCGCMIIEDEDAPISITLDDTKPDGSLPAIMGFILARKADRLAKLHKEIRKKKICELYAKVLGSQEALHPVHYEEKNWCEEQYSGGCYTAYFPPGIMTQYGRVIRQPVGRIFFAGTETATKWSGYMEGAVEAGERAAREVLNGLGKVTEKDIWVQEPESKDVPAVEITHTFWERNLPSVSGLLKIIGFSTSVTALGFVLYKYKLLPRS
As to the kind of experiment: Inhibition of human recombinant MAOA expressed in Pichia pastoris. An outline of the steps:
(§1)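 Purified recombinant enzyme desalted on Sephadex G-25 into 50 mM potassium phosphate pH 7.5 with 0.8% β-octyl-glucoside. Activity was read spectrophotometrically with and without inhibitor in 50 mM HEPES pH 7.5 with 0.5% reduced Triton X-100 at 25°C. Substrates were kynuramine for MAO-A and benzylamine for MAO-B.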

The target in experiment [2] is T2, Amine oxidase [flavin-containing] B (Rattus norvegicus, UniProt P19643).
T2 sequence (P19643 whole entry): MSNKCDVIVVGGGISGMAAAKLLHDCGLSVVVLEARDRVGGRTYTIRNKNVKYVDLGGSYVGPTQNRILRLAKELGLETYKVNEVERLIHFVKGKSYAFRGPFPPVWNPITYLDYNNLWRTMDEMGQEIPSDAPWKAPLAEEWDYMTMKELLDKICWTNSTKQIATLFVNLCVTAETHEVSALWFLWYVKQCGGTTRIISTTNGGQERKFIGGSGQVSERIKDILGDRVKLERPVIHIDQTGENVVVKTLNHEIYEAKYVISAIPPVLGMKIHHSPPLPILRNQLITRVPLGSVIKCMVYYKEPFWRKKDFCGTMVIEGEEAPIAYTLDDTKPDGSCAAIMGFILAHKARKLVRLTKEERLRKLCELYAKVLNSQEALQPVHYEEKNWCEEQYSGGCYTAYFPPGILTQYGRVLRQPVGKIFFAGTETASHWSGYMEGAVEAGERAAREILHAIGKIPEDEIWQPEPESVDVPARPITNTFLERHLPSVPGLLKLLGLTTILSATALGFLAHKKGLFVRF
As to the kind of experiment: Inhibition of rat brain MAOB. An outline of the steps: (§2)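 Enzyme was a crude brain mitochondrial suspension from male Sprague–Dawley rats (180–220 g). Substrates were 5-HT 100 μM for MAO-A and DMAPEA 5 μM for MAO-B. Substrates and metabolites were measured by C18 reverse-phase HPLC with electrochemical detection. IC50 was taken from % inhibition versus -log concentration, at least two experiments in triplicate, mean ± SD. Ki came from Cheng-Prusoff.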

The target in experiment [3] is T3, Amine oxidase [flavin-containing] A (Rattus norvegicus, UniProt P21396).
T3 sequence (P21396 whole entry): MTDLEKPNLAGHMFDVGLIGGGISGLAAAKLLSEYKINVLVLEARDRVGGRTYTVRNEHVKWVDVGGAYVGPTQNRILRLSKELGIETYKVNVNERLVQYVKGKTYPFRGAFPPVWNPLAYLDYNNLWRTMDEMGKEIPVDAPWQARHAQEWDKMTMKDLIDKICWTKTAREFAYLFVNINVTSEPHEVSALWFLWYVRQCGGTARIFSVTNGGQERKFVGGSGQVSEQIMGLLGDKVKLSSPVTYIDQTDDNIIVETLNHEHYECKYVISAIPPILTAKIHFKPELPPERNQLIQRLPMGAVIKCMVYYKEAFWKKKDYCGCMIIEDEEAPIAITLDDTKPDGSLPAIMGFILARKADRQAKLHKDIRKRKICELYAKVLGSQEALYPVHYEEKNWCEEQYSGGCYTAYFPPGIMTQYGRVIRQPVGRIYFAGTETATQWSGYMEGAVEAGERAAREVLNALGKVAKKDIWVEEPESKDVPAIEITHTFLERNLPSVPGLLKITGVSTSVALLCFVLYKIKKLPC
Nature of the experiment: Inhibition of rat brain MAOA. In short, it runs like this: as §2

For experiment [4], the target named is T4, Amine oxidase [flavin-containing] B (Homo sapiens, UniProt P27338).
T4 sequence (P27338 whole entry): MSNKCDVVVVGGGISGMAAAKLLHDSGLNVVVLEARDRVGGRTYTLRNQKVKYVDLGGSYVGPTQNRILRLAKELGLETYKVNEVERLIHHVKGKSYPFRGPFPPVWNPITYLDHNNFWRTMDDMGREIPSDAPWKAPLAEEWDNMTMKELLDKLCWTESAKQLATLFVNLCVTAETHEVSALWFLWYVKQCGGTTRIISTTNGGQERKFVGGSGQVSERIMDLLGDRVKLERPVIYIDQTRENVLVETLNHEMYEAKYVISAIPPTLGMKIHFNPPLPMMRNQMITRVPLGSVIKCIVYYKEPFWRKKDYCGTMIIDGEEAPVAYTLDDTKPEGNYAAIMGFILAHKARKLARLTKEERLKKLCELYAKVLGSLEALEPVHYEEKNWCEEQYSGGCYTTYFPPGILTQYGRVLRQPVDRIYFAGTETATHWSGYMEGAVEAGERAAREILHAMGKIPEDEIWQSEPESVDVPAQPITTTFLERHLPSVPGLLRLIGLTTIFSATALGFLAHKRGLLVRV
As to the kind of experiment: Inhibition of human recombinant MAOB expressed in Pichia pastoris. In short, it runs like this: as §1

A value given as a limit tells only on which side of the number the result lay.

On to `CSc1ccc(C[C@H](C)N)cc1`, for which the Ki (in general, a measure of affinity in units of concentration, obtained from inhibition or displacement) is 133 nM in experiment [1], above 100 µM in experiment [2] and 245 nM in experiment [3].

Regarding `CCCSc1ccc(C[C@H](C)N)cc1`, the Ki came out at 30 nM in experiment [1], 14 µM in experiment [4], 15000 µM in experiment [2] and 115 nM in experiment [3].

As for `CCSc1ccc(C[C@H](C)N)cc1`, the Ki was 75 nM in experiment [1], above 100 µM in experiment [4], above 100 µM in experiment [2] and 54 nM in experiment [3].

As to `CCCCSc1ccc(C[C@H](C)N)cc1`, the Ki in experiment [1] was determined as 22 nM; in experiment [4], 4.58 µM; in experiment [2] it was 8.92 µM; in experiment [3], 392 nM.

(Values after ChEMBL document CHEMBL1143709, “Human and rat monoamine oxidase-A are differentially inhibited by (S)-4-alkylthioamphetamine derivatives: insights from molecular modeling studies” (Bioorg Med Chem, 2007).)
